# Assay outcomes as filed in PubChem.
# Sampled rows, rich in hits. Any-hit rate of the full collection: about 29%.
# CYP2C19 activ: human CYP2C19 activators, primary screen, biochemical, luminescence. Cytochrome P450 2C19 (Homo sapiens), P33261. activation factor at 5 µM. 96,000 tested, under 10 active. recombinant CYP2C19, luciferin-H EGE luminescence; active compounds read high; 0 = fully inhibited enzyme, 1 = untreated enzyme;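 active = activation factor of at least 2 at 5 µM in the primary screen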;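 note: 0 = wells with 2.5 mM tranylcypromine and 1 = vehicle-only wells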
# CYP2C9 activ: human CYP2C9 activators, primary screen, biochemical, luminescence; recombinant CYP2C9, luciferin-H conversion; active compounds read high; factor 1 = untreated enzyme, 0 = blocked; activation factor at 5 µM; 96,000 tested, 1.4% active;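 active = activation factor of 2 or more for CYP2C9 at a 5 µM dose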;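 note: 0 = sulfaphenazole-blocked wells and 1 = vehicle-only wells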
# Target sequence (P11712 whole entry, looked up): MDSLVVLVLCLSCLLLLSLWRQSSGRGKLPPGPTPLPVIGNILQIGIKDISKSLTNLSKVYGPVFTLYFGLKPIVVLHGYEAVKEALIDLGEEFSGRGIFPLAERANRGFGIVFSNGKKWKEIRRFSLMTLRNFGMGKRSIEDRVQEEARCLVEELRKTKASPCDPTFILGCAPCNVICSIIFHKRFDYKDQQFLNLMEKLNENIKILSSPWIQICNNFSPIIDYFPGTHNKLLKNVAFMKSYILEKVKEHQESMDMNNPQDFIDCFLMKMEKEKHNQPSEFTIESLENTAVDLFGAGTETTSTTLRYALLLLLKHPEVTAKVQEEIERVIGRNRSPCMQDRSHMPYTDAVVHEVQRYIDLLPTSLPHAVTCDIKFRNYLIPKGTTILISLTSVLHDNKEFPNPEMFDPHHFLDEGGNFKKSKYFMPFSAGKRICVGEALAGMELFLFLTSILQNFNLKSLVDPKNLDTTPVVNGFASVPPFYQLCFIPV
# Ecoli WT expand: growth inhibitors of wild-type E. coli, primary screen, strain BW25113, expanded library, OD600. OD600 absorbance. growth inhibition, % at 100 µM. 98,000 tested, 0.15% active;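 active = growth inhibition above about 50% at one test dose, limit read from the data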;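 note: growth measured after 20 h incubation at 37 °C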
# tolC growth inh: growth inhibitors of E. coli tolC mutant, primary screen, strain BW25113 ΔtolC::kan, 384-well; growth inhibition, % at 10 µM (by protocol); 65,000 tested, 2.2% active; OD615;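 active = growth inhibition at or above a cutoff equal to the mean over every tested compound plus 3 SD, cut at about 60% in these data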;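 note: growth measured after 20 h incubation at 37 °C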
#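 Assay system: tolC-deleted E. coli BW25113. Medium: kanamycin-containing LB broth (50 µg/mL). Dosing: 10 µM final, single dose. Timing: bacterial growth with compound for 20 h at 37 °C. Detection: A615 absorbance measurement. Read-out basis: growth inhibition in percent.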
# CYP2C9 inh: blockers of cytochrome P450 2C9 activity – biochemical, luminescence, ADME assay, primary screen; P11712; CYP2C9 Supersomes, luciferin-H conversion; inhibition, % at 5 µM; 96,000 tested, 20% active; AID 777, 2007;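 active = blocking of liver enzyme CYP2C9 beyond about 50% at 5 µM, limit read from the data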
# CYP2C19 inhib: blockers of cytochrome P450 2C19 activity – biochemical, luminescence, ADME assay, primary screen; CYP2C19 Supersomes, luciferin-H EGE luminescence, 30 min; inhibition, % at 5 µM; 96,000 tested, 21% active;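 active = CYP2C19 inhibition above a set limit at 5 µM in the primary screen, cut at about 50% in these data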;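 note: plate controls were negative control wells for no effect and 2.5 mM tranylcypromine positive control for full effect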
# * = called active by the depositor; . = no result shown.
SMILES,CYP2C19 activ,CYP2C9 activ,Ecoli WT expand,tolC growth inh,CYP2C9 inh,CYP2C19 inhib
CCN(CC)S(=O)(=O)c1ccc(NS(=O)(=O)c2cccc(C)c2)cc1,0.6,0.1,4,24,91*,40
Cc1cccc(-c2cc3nc(C)cc(NCCCn4ccnc4)n3n2)c1,0.1,0,4,.,96*,93*
COc1ccc2nc(Nc3nc(C)c(CCC(C)C)c(=O)[nH]3)nc(C)c2c1,0.4,0.4,-4,22,58*,60*
O=C(CN1CCC(n2nnc3cc(F)ccc32)CC1)NCc1ccco1,0.7,0.7,0,-13,30,26
Brc1cnn(-c2nc(N3CCOCC3)nc(N3CCOCC3)n2)c1,.,.,.,-20,.,.
CC(C)C(c1nnnn1C1CCCC1)N1CCc2ccccc21 (stereo not drawn),0.7,0.4,-2,37,57*,30
CCN(CC)S(=O)(=O)c1ccc(F)cc1,.,.,11,-7,.,.
COc1cc(/C=N/NC(=Nc2ccc(C)cc2)c2nc3ccccc3s2)ccc1O,0.8,0.1,-8,.,94*,24
C=CCNC(=O)C1CCN(S(=O)(=O)c2ccc(Br)cc2)CC1,0.5,1.5,-1,7,-52,51*
CC(=O)c1cc(-c2ccc(F)cc2)n(CC(=O)NCc2cccs2)c1C,0.2,0.5,-1,-6,49,81*
CCCCOC(=O)C(C)Nc1n[nH]c(=S)[nH]c1=O (stereo not drawn),0.7,0.2,-1,.,79*,26
O=c1[nH]n(-c2cccc3cccnc23)c(=O)c2ccccc12,0.6,1.8,-5,-21,-79,40
CCCCNC(=O)C1COc2ccccc2O1 (stereo not drawn),0.4,0.9,-5,-10,8,56*
CCOC(=O)CSc1nnc(-c2ccc(OC)cc2OC)o1,1.1,1.3,-5,8,-34,-12
Cc1ccc(C)c(CSc2nnc(-c3cccs3)n2Cc2ccco2)c1,0.5,0.5,-5,.,49,52*
CCOC(=O)Cn1nnnc1CN(Cc1cccs1)Cc1cc2cc(C)cc(C)c2[nH]c1=O,0.4,1.3,-3,.,-30,63*
Cc1cc(C(C)(C)C)oc1C(=O)N(CC(=O)NC1CCCC1)Cc1ccc(F)cc1,0.7,1.1,-7,.,-9,30
Cn1c(=O)[nH]c(=O)c2c1nc(N1CCCCCC1)n2CCSc1nc2ccccc2o1,.,.,.,1,.,.
COc1cc(CNc2ccc3c(c2)CCC3)cc(OC)c1O,0.7,1,9,-15,-3,32
Cc1ccccc1NC(=O)CSc1nc2c(c(-c3ccco3)c1C#N)CCCC2,0.6,0.7,-5,-12,27,43
CCCCCn1c(SCCN2CCOCC2)nc2c1c(=O)[nH]c(=O)n2C,1,0.7,0,6,35,-4
Cc1cc(C)cc(N2CCCn3c2nc2c3c(=O)n(CCN3CCOCC3)c(=O)n2C)c1,1.1,1,0,-4,-2,-12
COc1ccc(-c2cc(NCCc3ccncc3)n3ncnc3n2)cc1,0.5,0.3,0,13,70*,49
CCOC(=O)c1sc(N)c(C#N)c1CSc1nc2ccc(C)cc2[nH]1,0.2,0.2,-2,.,76*,77*
CC(=O)N(CC1CCCO1)c1nnc(-c2ccccn2)s1 (stereo not drawn),0.8,0.7,1,-10,26,24
SMILES,CYP2C19 activ,CYP2C9 activ,Ecoli WT expand,tolC growth inh,CYP2C9 inh,CYP2C19 inhib
CC1c2[nH]c3ccccc3c2CCN1C(=O)Nc1ccccc1 (stereo not drawn),.,.,.,44,.,.
CCn1c(SCC(=O)Nc2ccc(OCc3ccccc3)cc2)nnc1-c1ccco1,0.9,0.7,.,1,28,7
CCN(CC)C(=O)CSc1nc2cc3c(cc2c(=O)n1Cc1ccc2c(c1)OCO2)OCO3,1.2,1.1,-2,-8,-6,-17
CC1=C(C(=O)N(C)C)C(c2cccc(Cl)c2)NC(=O)N1 (stereo not drawn),1,1,-2,2,-1,5
COc1ccc(S(=O)(=O)Nc2ccccc2C(=O)NC(C)(C)C)cc1OC,0.3,0.8,6,.,20,73*
CC1(C)NC(=O)N(CC(O)COc2ccccc2C(=O)Nc2ccccc2)C1=O (stereo not drawn),0.7,0.7,3,16,33,28
N#CC1=C(N)Oc2c(oc(CO)cc2=O)C1c1cccs1 (stereo not drawn),1.1,1.2,-2,-17,-17,-12
Cc1cc(C(=O)CSc2ccc(Cl)cc2)cc(C)c1OC(=S)N(C)C,0.6,0.3,-14,.,67*,44
CCc1nc(SCC(=O)Nc2nc3c(s2)CCCC3)c2ccccc2n1,1,0.8,-1,.,16,-3
CCOC(=O)N1CCN(C(=O)c2ccc3c(c2)sc2nc(-c4ccccc4)cn23)CC1,0.5,0.4,-1,-2,57*,49
Cn1c(SCC(=O)N2CCCCC2)nc2cccnc21,0.9,1,2,-12,0,9
COC(=O)c1ccc(CC(=O)c2c(C)cc(O)cc2O)o1,0.1,0.4,3,-18,60*,93*
Cn1ccnc1SCC(=O)NC1CC1,1.2,0.8,-2,.,16,-15
O=C(CCn1cccc1)NCc1ccc2c(c1)OCO2,0.7,1,11,-6,0,26
CC(=O)c1cccc(NC(=O)COc2ccccc2)c1,0.3,0.4,6,4,57*,74*
CCOCCCNC(=O)C(c1ccc(Cl)cc1)N1CCN(c2ccccc2)CC1 (stereo not drawn),0.5,0.8,-5,3,18,51*
CC(=O)Nc1cccc(C(=O)OC(C(=O)c2ccc(C)c(C)c2)c2ccccc2)c1 (stereo not drawn),1,1,-7,.,4,0
CC(C)(C)C1=C(C#N)C(c2cc3c(cc2Br)OCO3)C(C#N)=C(N)O1 (stereo not drawn),0.8,0.8,.,5,25,21
CCOC(=O)Cn1c(S(=O)(=O)Cc2ccccc2Cl)nc(-c2ccccc2)c1-c1ccccc1,0.8,0.6,-15,.,42,19
COc1ccc(C(=O)OC(C(=O)c2ccc(C)cc2)c2ccccc2)cc1 (stereo not drawn),0.7,0.4,-19,.,57*,34
